Assay outcomes from PubChem.
Hits are enriched below; roughly 4.6% of the tested compounds scored in any of these assays.
TAAR1 ag: agonists of human TAAR1 | Q96RJ0 | CHO RD-HGA16 TAAR1, Fluo-8 calcium fluorescence; vehicle wells 0%, saturating PEA agonist 100% | activation, % at 3 µM | 0.99% of 360,000 active;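 active = activation above the mean activation of all test compounds in the run plus 3 SD, cut at about 38% in these data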
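System: CHO-derived RD-HGA16 cells with stable Gα16 and human TAAR1. Times: 17-24 h plating, Fluo-8 75 min 37 °C, 30 min RT. Measured by: calcium-sensitive Fluo-8 signal, excitation 470-495, emission 515-575 nm. Read-out basis: % activation relative to PEA EC100 response. Control set: DMSO and PEA EC100. Repeats: no replicates (n 1).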
GPR7 antagonist: blocks human GPR7 receptor signaling | GPR7-expressing cells, fluorescence antagonist assay | inhibition, % at 4.4 µM | 1.1% of 290,000 active; in the data active = inhibition above about 16%, passing the limit was not always enough;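 also: cells stimulated with the agonist NPW; 0% = agonist with vehicle and 100% = vehicle without agonist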
CHO parental Ca: signal in parental CHO cells, OX1R antagonist counter-screen. parental CHO-K1, ATP-induced calcium, Fluo-8 fluorescence. inhibition, % at 5.6 µM. 0.63% of 330,000 active;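 active = inhibition above that plate's mean sample inhibition plus 3 SD, cut at about 26% in these data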;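 also: 0% = ATP-challenged DMSO wells and 100% = DMSO wells without ATP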
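Material: parental CHO cells / Compound: single nominal dose of 5.6 µM per compound / Signal: Fluo-8 fluorescence / Replicates: singlicate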
TAAR1 antag: antagonists of human TAAR1; Q96RJ0; CHO RD-HGA16 TAAR1, Fluo-8 calcium fluorescence, antagonist; inhibition, % at 3 µM; 1.5% of 360,000 active; AID 624466;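 active = inhibition above a per-plate cutoff, the mean inhibition of test compounds on that plate plus 3 SD, cut at about 49% in these data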;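 also: 0% = DMSO plus EC80 beta-PEA response and 100% = DMSO alone without agonist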
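Test system – hTAAR1-expressing CHO RD-HGA16 cells, Gα16-coupled · Reagent – β-PEA at EC80 concentration, post-compound challenge · Compound dosing – 3 µM, single point · Timing – 140 s kinetic read after compound, 140 s after agonist · Detection – Fluo-8 intracellular calcium dye fluorescence, real-time kinetic reads · Control set – DMSO and EC80 PEA controls · Repeats – n of 1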
OX1R antag-1: blocks the human orexin 1 receptor; 1.8% of 330,000 active; inhibition, % at 6.6 µM; OX1R-expressing cells, FRET antagonist read-out; AID 485270; in the data active = inhibition mostly above about 38%, no sharp cut-off; inactive = mostly below about 40%;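 also: 0% = agonist challenge alone and 100% = reference antagonist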
Target sequence (O43613 whole entry, looked up): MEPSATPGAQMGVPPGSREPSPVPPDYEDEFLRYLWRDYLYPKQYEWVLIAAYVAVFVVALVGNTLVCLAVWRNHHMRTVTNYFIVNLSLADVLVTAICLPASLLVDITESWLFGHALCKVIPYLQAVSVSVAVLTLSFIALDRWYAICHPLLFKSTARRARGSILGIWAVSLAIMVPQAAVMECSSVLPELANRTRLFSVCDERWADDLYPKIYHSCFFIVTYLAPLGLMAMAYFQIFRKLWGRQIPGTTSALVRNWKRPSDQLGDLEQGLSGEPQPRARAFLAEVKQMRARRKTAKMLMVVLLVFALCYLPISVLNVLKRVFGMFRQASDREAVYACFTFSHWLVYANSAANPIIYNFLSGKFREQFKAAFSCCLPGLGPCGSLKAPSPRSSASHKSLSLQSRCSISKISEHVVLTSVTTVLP
OX1R antag-2: antagonists of human orexin 1 receptor | CHO/OX1R cells, Fluo-8 calcium fluorescence, orexin A | 0.43% of 330,000 active | O43613 | inhibition, % at 5 µM;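 active = inhibition above its plate's threshold, mean inhibition of all tested compounds on the plate plus 3 SD, cut at about 37% in these data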;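 also: 0% = orexin A challenge wells and 100% = SB-334867-A antagonist wells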
The depositor's hits bear a star; . = no result given.

SMILES | TAAR1 ag | GPR7 antagonist | CHO parental Ca | TAAR1 antag | OX1R antag-1 | OX1R antag-2
O=C1NC[C@H](CCCCN2C[C@H](Cc3ccc(O)cc3)N(CCc3ccccc3)C(=O)C2=O)N(CCc2ccc(O)cc2)C1=O | 5 | . | . | -16 | . | .
Cc1ccccc1NC(=O)CN1CCc2ccccc2C1 | 16 | -6 | 4 | -20 | 12 | 10
Cc1cccn2c(=O)c3cc(C(=O)NCCN4CCOCC4)c(=N)n(CCN4CCOCC4)c3nc12 | -3 | 6 | 1 | 7 | 53* | -1
Cc1c(/C=N/NC(=O)c2sc3ccccc3c2Cl)cnn1C | 7 | -3 | -13 | 13 | 48* | -19
CCOC(=O)C1(Cc2ccc(Cl)cc2)CCN(C(C)Cc2ccc(O)c(OC)c2)CC1 (stereo unspecified) | 21 | 6 | 38* | 26 | 15 | -15
O=C1CCCN1CCCNc1ncccc1[N+](=O)[O-] | -2 | -6 | 6 | -10 | 43* | -8
O=C(NCCN1CCOCC1)C(=O)NCC1OCCN1S(=O)(=O)c1ccc(Cl)cc1 (stereo unspecified) | 5 | . | . | -14 | . | .
Cc1ccc(NC(=S)NCc2ccc(S(N)(=O)=O)cc2)cc1Cl | 16 | 20* | 5 | 23 | 2 | 1
CCOC(=O)C1=CCN(S(C)(=O)=O)C1c1ccc(Cl)cc1 (stereo unspecified) | 4 | . | . | -13 | . | .
COc1ncccc1C(=O)N1CCCC(C(=O)Nc2cccc(-c3ccc(F)cc3)c2)C1 (stereo unspecified) | 5 | . | . | 8 | . | .
CN(C(=O)Nc1ccc(Cl)c(Cl)c1)c1ccccc1C(=O)O | 7 | -7 | 35* | 20 | 10 | 18
COc1ccc(-c2ccc(C(=O)Nc3ccc(NC(C)=O)cc3)c3occc23)c(C)c1 | 14 | . | . | 51* | . | .
CC(c1ccco1)N(C(=O)c1ccccc1NS(=O)(=O)c1cc([N+](=O)[O-])ccc1Cl)c1ccccn1 (stereo unspecified) | 7 | -5 | -16 | 32 | 72* | -15
O=C(O)CCNc1cc(N2CCN(C(=O)c3ccco3)CC2)c2noc3c2c1C(=O)c1ccccc1-3 | 6 | -10 | -2 | 2 | 76* | -25
O=C(C1CCCN(S(=O)(=O)c2cccc3cccnc23)C1)N1CCc2ccccc21 (stereo unspecified) | 6 | -6 | 2 | 44 | 70* | 10
CC1Cc2cc(-c3csc(NC(=O)Cc4cccs4)n3)ccc2N1S(C)(=O)=O (stereo unspecified) | 17 | -3 | 14 | 61* | 17 | 30
N#CC1=C(N)NC(SCc2ccc(F)cc2)=C(C#N)C12CCCCC2 | 29 | 5 | 27 | 54* | 66 | 41
COc1ccc(Nc2nnc(-c3ccc4c(c3)OCO4)o2)cc1 | 3 | . | . | 2 | . | .
CC(C)C[C@@H]1CN(CCCC[C@H]2CNC(=O)C(=O)N2CCC2CCCCC2)C(=O)C(=O)N1CC1CCCCC1 | 0 | . | . | -14 | . | .
CCCCC[C@@H](C)N1C[C@H](COCc2ccccc2)Oc2cc(N3CC[C@H](N(C)C)C3)ccc2S1(=O)=O | 10 | . | . | 11 | . | .
O=C(CSc1nnc(-c2ccc(C(F)(F)F)cn2)s1)c1ccccc1 | 3 | -18 | -10 | 4 | 8 | -18
CC(=O)NCCNc1ccc([N+](=O)[O-])cc1C#N | 1 | -9 | 6 | -4 | 67* | 5
Cc1ccc(CN2CCC=CS2(=O)=O)cc1 | 1 | . | . | 1 | . | .
COc1ccc(CCNC(=O)c2cccc(C(=O)NCCc3ccc(OC)cc3)n2)cc1 | 7 | . | -26 | 54* | 9 | -24
CC(C)Cc1ccc(C(C)CC2=CCC(CN(C)C)C2=O)cc1 (stereo unspecified) | 3 | . | . | 51* | . | .
SMILES | TAAR1 ag | GPR7 antagonist | CHO parental Ca | TAAR1 antag | OX1R antag-1 | OX1R antag-2
CC(C)CC1NC(=O)c2cccnc2-n2c1nc1ccccc1c2=O (stereo unspecified) | 3 | . | . | -11 | . | .
CCN(C)C1CN(Cc2cn(Cc3ccc(C(F)(F)F)cc3)nn2)S(=O)(=O)C1 (stereo unspecified) | 8 | . | . | -33 | . | .
CCc1ccc(S(=O)(=O)/N=C2\C=C(Nc3ccc(C(=O)O)cc3)C(=O)c3ccccc32)cc1 | 9 | -29 | -16 | 25 | 52* | -11
O=[N+]([O-])c1c(Nc2ccccn2)cc(Cl)c2nonc12 | -2 | -5 | -2 | -3 | 45* | 3
COc1cc(-c2nnc(COC(=O)CSc3cc(C)c4ccccc4n3)o2)cc(OC)c1OC | 2 | -5 | -18 | -5 | 70* | 10
CN1CCn2cnc(C(=O)NCCCCCNC(=O)OC(C)(C)C)c2C1=O | 5 | . | . | -5 | . | .
CC(O)c1nc2cc([N+](=O)[O-])ccc2n1Cc1ccccc1 (stereo unspecified) | 6 | -5 | -14 | -12 | 12 | -9
Cc1ccc(S(=O)(=O)N2C3CCCCC3O[C@H]2CC(=O)c2ccccc2)cc1 (stereo partly specified) | 4 | . | . | -21 | . | .
CCN(CC)S(=O)(=O)c1ccc(OC(C)C)c(NC(=O)c2c3c(nc4ccccc24)CCN(Cc2ccccc2)C3)c1 | 11 | -15 | -25 | 55* | 18 | -10
CN1CCCCC(NC(=O)C2CCCCC2)C1=O (stereo unspecified) | 2 | . | . | -26 | . | .
Cc1nccn1CC(=O)N/N=C/c1cc(Br)cs1 | 6 | -1 | -4 | 7 | 17 | -1
Cc1ccc(NC(=S)NCCN(C2CCCCC2)C2CCCC2)cc1 | 10 | 31* | -19 | -15 | 6 | -34
Clc1ccc(CN2C3=NCCCN3c3ccccc32)cc1 | 5 | 4 | -21 | -5 | 3 | -29
C=CCC1(CC=C)CCCN1C(=O)c1cc(COc2cccc(OC)c2)on1 | 0 | -9 | 11 | 34 | 11 | -4
O=C(c1ccco1)N(CCC(c1ccccc1)c1ccco1)Cc1ccc(F)cc1 (stereo unspecified) | . | 17 | 6 | . | 1 | 4
CC1(Cc2cc(Cl)ccc2C(F)(F)F)C(=O)Nc2cc(-c3ccccc3Cl)ccc21 (stereo unspecified) | -1 | . | . | 1 | . | .
COc1ccc(OCC(O)CNCCOc2ccccc2OC)c(C(C)(C)C)c1 (stereo unspecified) | 50* | 22 | -2 | 12 | 2 | -12
CC1(C)CC[C@]2(C(=O)O[C@@H]3OC(CO)[C@@H](O)[C@H](O)[C@H]3O)CC[C@]3(C)C(=CCC4[C@@]5(C)CC[C@H](O[C@@H]6OC(C(=O)O)[C@@H](O)[C@H](O)[C@H]6O)C(C)(C)C5CC[C@]43C)[C@@H]2C1 (stereo partly specified) | 17 | . | 100* | 27 | 12 | 88*
COCCCNCCCOc1ccc(C(C)(C)c2ccccc2)cc1 | 30 | 1 | -9 | -22 | 5 | -14
CC(C)(C)OC(=O)NCCCCCc1cn([C@@H](CO)C(=O)NCCCCCCCCCCC(=O)N2CCN(C(=O)OC(C)(C)C)CC2)nn1 | 35 | . | 96* | 87* | 71* | 74*
COc1cccc(-c2cnc(C(O)c3c(C)cc(C)cc3C)[nH]2)c1 (stereo unspecified) | 2 | . | . | 2 | . | .
C/C(=C1/C(=O)N(c2ccc([N+](=O)[O-])cc2)N=C1c1ccccc1)N(C)C | . | 3 | 20 | . | 42* | 18
